Screening results deposited in PubChem by The Scripps Research Institute Molecular Screening Center.
A selection: hits, their analogues and other compounds. The true share with any hit is near 2.7%.
IMP-1 inh: IMP-1 metallo-beta-lactamase inhibitors, primary screen, biochemical, epi-absorbance readout, Pseudomonas aeruginosa enzyme. metallo-beta-lactamase IMP-1 (Pseudomonas aeruginosa). inhibition, % at 5.6 µM. purified IMP-1, nitrocefin hydrolysis, epi-absorbance fluorescence. hit rate 0.45% among 290,000;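 active means inhibition above the mean plus 3 SD of all compounds in the same screening run, cut at about 4.5% in these data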
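assay system = purified recombinant IMP-1 metallo-beta-lactamase enzyme | schedule = 15 min preincubation plus 25 min reaction at 25 °C | signal = Epi-absorbance fluorescence, 480 nm excitation, 530 nm emission | read-out basis = percent inhibition from optical density relative to buffer-blank wells | controls = IMP-1 with DMSO as 0%, enzyme-free DMSO as 100%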
CTSL1 counter-1: Fasciola hepatica cathepsin L1 inhibitors, primary screen, counter-screen for PFM18AAP inhibitor project, biochemical, QFRET, fluorogenic peptide substrate | recombinant F. hepatica cathepsin L1, Z-Leu-Arg-MCA fluorescence | inhibition, % at 5.96 µM | hit rate 0.49% among 300,000 | AID 1906, 2009;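 active means inhibition above the mean of all tested compounds plus 3 SD, set per screening campaign, cut at about 17% in these data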
VIM-2 inhibitor: VIM-2 metallo-beta-lactamase inhibitors, primary screen, biochemical, epi-absorbance readout, Pseudomonas aeruginosa enzyme. hit rate 0.89% among 290,000. AID 1527, 2009. inhibition, % at 5.6 µM. purified VIM-2, nitrocefin hydrolysis, epi-absorbance fluorescence;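 active means inhibition above the mean of all tested compounds plus 3 SD, cutoff set per screening run, cut at about 7.5% in these data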;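 further: red hydrolysis product quenches plate fluorescence so inhibitors raise well fluorescence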
PfM18AAP inh-1: PfM18AAP inhibitors, malaria aminopeptidase, primary screen, biochemical, QFRET, recombinant enzyme | hit rate 1.2% among 290,000 | H-Glu-NHMec fluorogenic cleavage | M18 aspartyl aminopeptidase (Plasmodium falciparum 3D7) | AID 1822, 2009 | inhibition, % at 7.35 µM;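 active means inhibition above the campaign mean inhibition over all tested compounds plus 3 SD, cut at about 28% in these data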
PfM18AAP inh-2: PfM18AAP inhibitors, malaria aminopeptidase, confirmation, biochemical, QFRET, recombinant enzyme, triplicate. H-Glu-NHMec fluorogenic cleavage. hit rate 28% among 2,400. AID 2170, 2009. shares compounds with PfM18AAP inh-1. inhibition, % at 7.35 µM;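 active means mean inhibition over replicate wells above the hit cutoff set for the earlier primary screen, cut at about 29% in these data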
CTSL1 counter-2: cathepsin L1 inhibitors, retest, confirmation, counter-screen for PFM18AAP inhibitor project, biochemical, QFRET, triplicate | inhibition, % at 5.96 µM | 2,400 tested, under 10 active | AID 2178, 2009 | shares compounds with PfM18AAP inh-1 | purified cathepsin L1, Z-Leu-Arg-MCA fluorescence;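 active means average inhibition across replicates above the hit cutoff set in the earlier primary screen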
Target sequence (P07711 whole entry, looked up): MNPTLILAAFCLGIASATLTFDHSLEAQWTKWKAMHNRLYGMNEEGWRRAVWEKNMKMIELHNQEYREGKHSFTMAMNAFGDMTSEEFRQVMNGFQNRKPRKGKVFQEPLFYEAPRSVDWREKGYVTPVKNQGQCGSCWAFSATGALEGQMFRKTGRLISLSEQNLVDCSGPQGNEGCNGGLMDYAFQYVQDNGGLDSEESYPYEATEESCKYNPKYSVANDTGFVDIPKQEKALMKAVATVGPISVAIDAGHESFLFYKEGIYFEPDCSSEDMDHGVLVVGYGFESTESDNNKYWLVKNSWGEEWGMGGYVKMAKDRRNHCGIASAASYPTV
Of the large screens only hits and unclear results are named; the others gave an inactive call (follow-up assays come after a bar, where shown).

CCC1Oc2ccc(C)cc2N(CC(=O)NC2CCCCC2)C1=O (configuration not stated)	none
CCc1ccc(S(=O)(=O)Nc2cc(SCC(=O)O)c(O)c3ccccc23)cc1	none
Cc1c(Br)c(=O)oc2c(Br)c(O)c(O)cc12	PfM18AAP inh-1 39.5 | PfM18AAP inh-2 inactive | CTSL1 counter-2 inactive
C=CCc1c(C)nc(C)nc1N/N=C/c1ccccc1O	PfM18AAP inh-1 49.4 | PfM18AAP inh-2 inactive | CTSL1 counter-2 inactive
Oc1ccccc1N=Cc1ccc[nH]1	PfM18AAP inh-1 35 | PfM18AAP inh-2 inactive | CTSL1 counter-2 inactive
COc1cc(/C=N\Nc2nncn2N)ccc1OC(C)=O	PfM18AAP inh-1 53 | PfM18AAP inh-2 inactive | CTSL1 counter-2 inactive
Cc1cc(C)cc(C(=O)NCC(=O)OCC(=O)N2CCN(S(=O)(=O)c3ccc4ccccc4c3)CC2)c1	none
CCCCCC(=O)NC(=S)Nc1ccc2oc(=O)ccc2c1	none
O=C(NNc1cccc(Cl)n1)Nc1ccccc1Cl	PfM18AAP inh-1 50.3 | PfM18AAP inh-2 34.0 | CTSL1 counter-2 inactive
COc1ccccc1NS(=O)(=O)c1cc(NC(=S)NCCN2CCOCC2)ccc1N1CCOCC1	PfM18AAP inh-1 37.9 | PfM18AAP inh-2 inactive | CTSL1 counter-2 inactive
C=CCn1c(C2CCCCC2)n[nH]c1=S	none
NC(=O)NC(=O)COC(=O)c1ccc2c(c1)C(=O)N(Cc1ccccc1)C2=O	none
O=C(N/N=C/c1sc(=O)[nH]c1-[n+]1ccc2ccccc2c1)c1ccccc1[O-]	PfM18AAP inh-1 32 | PfM18AAP inh-2 inactive | CTSL1 counter-2 inactive
CC(C)NC(=S)NC(=O)c1ccc(Cl)cc1Cl	none
Clc1cc(Cl)cc(Nc2ncn[nH]2)c1	PfM18AAP inh-1 45 | PfM18AAP inh-2 36 | CTSL1 counter-2 inactive
CC(=O)Oc1cc2oc(=O)cc(C)c2cc1OC(C)=O	PfM18AAP inh-1 47 | PfM18AAP inh-2 75 | CTSL1 counter-2 19
CC(C)c1nc2sc3c(=O)[nH]cnc3c2c2c1CCC2	none
CCc1ccc(N(C(=O)c2csnn2)C(C(=O)NC(C)(C)CC)c2ccccn2)cc1 (configuration not stated)	none
CCC(C)N(C)C1CCN(C(=S)Nc2cccc(SC)c2)CC1 (configuration not stated)	PfM18AAP inh-1 41 | PfM18AAP inh-2 inactive | CTSL1 counter-2 inactive
CC(C)NC(=O)C(=O)Nc1cc2c3c(c1)C(C)C(=O)N3CCC2 (configuration not stated)	none
Cc1ccc(CSc2n[nH]c(N)n2)cc1	none
COc1cc(C2C3=C(CC(C)(C)CC3=O)N(C)C3=C2C(=O)CC(C)(C)C3)ccc1O	PfM18AAP inh-1 33.7 (no result: CTSL1 counter-1) | PfM18AAP inh-2 inactive | CTSL1 counter-2 inactive
COc1cccc(NC(=O)c2cc3cccc(OC)c3o/c2=N\O)c1	PfM18AAP inh-1 51 | PfM18AAP inh-2 inactive | CTSL1 counter-2 inactive
CCOC(=O)N1CCN(S(=O)(=O)c2ccc(C(=O)NNc3nc4c(C)cccc4s3)cc2)CC1	PfM18AAP inh-1 38 | PfM18AAP inh-2 inactive | CTSL1 counter-2 inactive
COc1ccccc1NS(=O)(=O)c1cc(NC(=O)c2sccc2C)ccc1N1CCCC1	PfM18AAP inh-1 56.0 | PfM18AAP inh-2 inactive | CTSL1 counter-2 inactive
O=C(Nc1ccccc1)c1cccnc1NCCc1ccccc1	none
O=C(COC(=O)/C=C/c1ccc(Cl)cc1)Nc1ccc2[nH]c(=O)[nH]c2c1	none (no result: IMP-1 inh, VIM-2 inhibitor, PfM18AAP inh-1)
COC(=O)c1cnc(N2CCCN(S(=O)(=O)c3ccc(C(F)(F)F)cc3)CC2)nc1C(F)(F)F	none
COc1ccc(O)c(/C=N/c2sc(C)c(C)c2C#N)c1	PfM18AAP inh-1 42.4 | PfM18AAP inh-2 inactive | CTSL1 counter-2 inactive
COc1ccccc1NS(=O)(=O)c1cc(NC(=O)c2cccs2)ccc1N1CCCC1	PfM18AAP inh-1 36.1 | PfM18AAP inh-2 inactive | CTSL1 counter-2 inactive
C=CCn1c(=N)c(C(=O)NCCCOC)cc2c(=O)n3ccccc3nc21	none
CCc1ccc(C(=O)NNC(=O)CCc2nc3ccccc3c(=O)[nH]2)cc1	none (no result: IMP-1 inh, VIM-2 inhibitor, PfM18AAP inh-1)
COc1cc(NC(=O)C2CC(c3c(F)cccc3Cl)=NO2)cc(OC)c1OC (configuration not stated)	none
Cc1ccc(NC(=O)CSc2nc3ccccc3c(=O)n2CCCC(=O)NCCCN2CCOCC2)cc1	none
COC(=O)c1c(S(C)(=O)=O)nc(-c2ccccc2)[nH]c1=O	none
Fc1ccc(NC(=S)NCc2ccccn2)cc1	none
O=C(N/N=C/c1ccc(-c2ccc([N+](=O)[O-])cc2)o1)[C@H]1C[C@@H]1c1ccccc1	PfM18AAP inh-1 32.5 | PfM18AAP inh-2 inactive | CTSL1 counter-2 inactive
CCOc1cc(C2NC(=O)NC2=O)ccc1O (configuration not stated)	PfM18AAP inh-1 35 | PfM18AAP inh-2 inactive | CTSL1 counter-2 inactive
CN(C)c1cc(-c2ccc(Cl)cc2)oc(=O)c1Cl	none
O=C(O)C1CCN(C(=O)COc2ccc3c4c(c(=O)oc3c2)CCCC4)CC1	none
COc1ccccc1NC(=O)CC(NC1CCCCC1)C(=O)O (configuration not stated)	none
CCc1ccc(NC(=O)C2CCCN(S(=O)(=O)c3cnc[nH]3)C2)cc1 (configuration not stated)	none
Cc1c(Cc2ccccc2)sc(NC(=O)C(C)(C)C)c1C(N)=O	none
O=[N+]([O-])c1ccc(N/N=C/c2cccc(O)c2O)cc1	PfM18AAP inh-1 36.5 | PfM18AAP inh-2 inactive | CTSL1 counter-2 inactive
O=C(NC(=S)Nc1ncccn1)c1ccccc1Cl	none
O=S(=O)(Nc1ccc2c(c1)oc1ccccc12)N1CCCC1	none
Cc1ccc(C(=O)NC(=S)NNC(=O)CCN2CCOCC2)cc1	PfM18AAP inh-1 38 | PfM18AAP inh-2 inactive | CTSL1 counter-2 inactive
O=C(NC(=S)Nn1cnnc1)c1ccccc1Cl	PfM18AAP inh-1 83 | PfM18AAP inh-2 52 | CTSL1 counter-2 inactive
O=C(Nc1ccccc1C(=O)NCCCN1CCOCC1)c1ccc(F)cc1	none
